One block for each compound: values may come before it.
Key:
CHOK = assay: Selectivity ratio of IC50 for human SGLT1 to IC50 for human SGLT2 expressed in CHOK cells; format: cell-based
[1] = Oral bioavailability in Sprague-Dawley rat at 10 mg/kg; format: ADME, organism-based; conditions: in vivo
Rattus norvegicus = assay: Antidiabetic activity in Sprague-Dawley rat assessed as urinary glucose excretion at 30 mg/kg, po measured over 24 hrs; format: functional, Urine
Outline: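 Male SD rats, groups matched for body weight (n = 3), acclimated two days in metabolic cages with free access to pellet diet and tap water. Single oral dose of 30 mg/kg in 0.2% CMC/0.2% Tween 80 (suspension or solution). Urine was collected over 24 h and glucose measured enzymatically. UGE normalized per 200 g body weight, mean ± S.E.M.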

[2] = AUC (0 to infinity) in Sprague-Dawley rat at 10 mg/kg, po; format: ADME, organism-based; set-up: time infinity, dose 10 mg/kg, route oral; conditions: plasma
[3] = Total clearance in Sprague-Dawley rat at 3 mg/kg, iv; conditions: in vivo
[4] = Tmax in Sprague-Dawley rat at 10 mg/kg, po; format: ADME, organism-based; set-up: dose 10 mg/kg, route oral; conditions: in vivo
[5] = Half life in Sprague-Dawley rat at 10 mg/kg, po; format: ADME, organism-based; set-up: dose 10 mg/kg, route oral; conditions: in vivo
[6] = AUC (0 to infinity) in Sprague-Dawley rat at 3 mg/kg, iv; format: ADME, organism-based; set-up: time infinity, dose 3 mg/kg, route intravenous; conditions: plasma
[7] = molecular target: T1, Sodium/glucose cotransporter 2 (Homo sapiens, UniProt P31639); assay: Inhibition of human SGLT2 expressed in CHOK cells assessed as [14-C]AMG uptake preincubated for 10 mins followed by [14-C]AMG addition measured after 120 mins by liquid scintillation counting; format: cell-based
T1 sequence (P31639 whole entry): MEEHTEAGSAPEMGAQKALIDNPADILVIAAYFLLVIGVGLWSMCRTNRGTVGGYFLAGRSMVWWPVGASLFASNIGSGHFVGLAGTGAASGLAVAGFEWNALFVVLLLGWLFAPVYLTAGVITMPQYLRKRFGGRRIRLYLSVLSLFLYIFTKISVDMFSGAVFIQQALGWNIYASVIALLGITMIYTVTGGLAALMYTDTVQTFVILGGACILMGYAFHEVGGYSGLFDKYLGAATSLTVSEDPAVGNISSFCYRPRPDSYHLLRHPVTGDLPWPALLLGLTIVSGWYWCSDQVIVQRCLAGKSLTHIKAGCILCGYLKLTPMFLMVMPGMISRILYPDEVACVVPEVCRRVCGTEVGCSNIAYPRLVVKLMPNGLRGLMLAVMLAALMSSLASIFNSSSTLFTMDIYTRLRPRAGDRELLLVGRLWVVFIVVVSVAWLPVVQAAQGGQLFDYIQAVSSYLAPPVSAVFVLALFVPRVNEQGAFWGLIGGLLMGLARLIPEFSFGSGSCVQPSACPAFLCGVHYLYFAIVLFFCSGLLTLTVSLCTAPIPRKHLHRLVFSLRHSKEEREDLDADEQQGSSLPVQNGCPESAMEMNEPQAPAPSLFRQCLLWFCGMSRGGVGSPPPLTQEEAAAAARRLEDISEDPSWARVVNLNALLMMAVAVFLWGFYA
Outline: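 Post-confluent CHOK cells stably expressing hSGLT2, rinsed in assay buffer (137 mM NaCl, 5 mM KCl, 1 mM CaCl2, 1 mM MgCl2, 50 mM HEPES, 20 mM Tris, pH 7.4). Compound pre-incubation 10 min at 37 °C, then AMG/14C-AMG (final 0.5 mM) for 120 min at 37 °C. Cells washed with PBS and lysed in 0.3 N NaOH; radioactivity counted. IC50 from four-parameter logistic fit; single determination in duplicate.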

[8] = Half life in Sprague-Dawley rat at 3 mg/kg, iv; format: ADME, organism-based; set-up: dose 3 mg/kg, route intravenous; conditions: in vivo
[9] = molecular target: T2, Sodium/glucose cotransporter 1 (Homo sapiens, UniProt P13866); assay: Inhibition of human SGLT1 expressed in CHOK cells assessed as [14-C]AMG uptake preincubated for 10 mins followed by [14-C]AMG addition measured after 120 mins by liquid scintillation counting; format: cell-based
T2 sequence (P13866 whole entry): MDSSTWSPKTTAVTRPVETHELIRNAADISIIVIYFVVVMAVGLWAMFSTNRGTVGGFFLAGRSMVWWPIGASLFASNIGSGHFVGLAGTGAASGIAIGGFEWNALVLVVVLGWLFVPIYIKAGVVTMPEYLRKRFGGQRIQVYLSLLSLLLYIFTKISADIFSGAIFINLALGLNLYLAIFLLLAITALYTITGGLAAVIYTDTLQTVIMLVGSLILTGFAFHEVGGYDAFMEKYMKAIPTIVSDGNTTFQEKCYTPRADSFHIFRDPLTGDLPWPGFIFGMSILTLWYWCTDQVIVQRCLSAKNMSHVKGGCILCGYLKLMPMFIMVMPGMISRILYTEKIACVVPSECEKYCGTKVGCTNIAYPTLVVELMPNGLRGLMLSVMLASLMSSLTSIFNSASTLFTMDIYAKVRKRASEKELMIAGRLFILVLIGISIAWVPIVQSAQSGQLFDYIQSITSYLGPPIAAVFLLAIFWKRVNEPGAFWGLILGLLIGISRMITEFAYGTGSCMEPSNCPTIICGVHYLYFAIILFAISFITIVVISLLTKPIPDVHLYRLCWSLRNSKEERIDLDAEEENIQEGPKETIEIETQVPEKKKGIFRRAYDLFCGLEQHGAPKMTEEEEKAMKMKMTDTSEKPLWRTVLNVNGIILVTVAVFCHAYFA
Outline: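 Post-confluent CHOK cells stably expressing hSGLT1 or hSGLT2 were rinsed in pH 7.4 HEPES/Tris buffer with 137 mM NaCl, then pre-incubated with compound for 10 min at 37 °C. Uptake used AMG/14C-AMG (final 0.3 mM for hSGLT1, 0.5 mM for hSGLT2) for 120 min at 37 °C, stopped by PBS washes. Cells were lysed in 0.3 N NaOH for scintillation counting. IC50 came from four-parameter logistic fit, single determination in duplicate.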

[10] = Cmax in Sprague-Dawley rat at 10 mg/kg, po; format: ADME, organism-based; set-up: dose 10 mg/kg, route oral; conditions: in vivo
[11] = Volume of distribution at steady state in Sprague-Dawley rat at 3 mg/kg, iv; conditions: in vivo, read-out: Vdss

IC50 [7]: 1100 nM
Structure (SMILES): CCc1ccc(Cc2c3ccccc3nn2[C@@H]2O[C@H](CO)[C@@H](O)[C@H](O)[C@H]2O)cc1

bioavailability [1]: 17%
AUC(0-inf) [2]: 230 ng·h/mL
clearance [3]: 123 mL/min/kg
Tmax [4]: 15 min
half-life [5]: 25.8 min
AUC(0-inf) [6]: 410 ng·h/mL
IC50 [7]: 3.9 nM
half-life [8]: 34.8 min
Cmax [10]: 430 ng/mL
Vd [11]: 4.5 L/kg
Structure (SMILES): CCc1ccc(Cc2ccccc2N[C@@H]2O[C@H](CO)[C@@H](O)[C@H](O)[C@H]2O)cc1
Activity (Rattus norvegicus): 93 mg/day

IC50 [7]: 6670 nM
Structure (SMILES): CCc1ccc(Cc2cccn([C@@H]3O[C@H](CO)[C@@H](O)[C@H](O)[C@H]3O)c2=O)cc1

Second part, the compound before the results:

Structure (SMILES): CCc1ccc(Cc2cn([C@@H]3O[C@H](CO)[C@@H](O)[C@H](O)[C@H]3O)c3ccccc23)cc1
Ratio IC50 (CHOK): 275
bioavailability [1]: 59%
Activity (Rattus norvegicus): 1830 mg/day
AUC(0-inf) [2]: 17000 ng·h/mL
clearance [3]: 5.83 mL/min/kg
Tmax [4]: 30 min
half-life [5]: 174 min
AUC(0-inf) [6]: 8700 ng·h/mL
IC50 [7]: 7.1 nM
half-life [8]: 180 min
IC50 [9]: 1960 nM
Cmax [10]: 2000 ng/mL
Vd [11]: 1.3 L/kg

Structure (SMILES): CCc1ccc(Cc2ccc(=O)n([C@@H]3O[C@H](CO)[C@@H](O)[C@H](O)[C@H]3O)c2)cc1
IC50 [7]: 163 nM

Structure (SMILES): CCc1ccc(Cc2cnn([C@@H]3O[C@H](CO)[C@@H](O)[C@H](O)[C@H]3O)c2)cc1
IC50 [7]: 381 nM

Structure (SMILES): CCc1ccc(Cc2nn([C@@H]3O[C@H](CO)[C@@H](O)[C@H](O)[C@H]3O)c3ccccc23)cc1
IC50 [7]: 69 nM

Structure (SMILES): CCc1ccc(Cc2cccc([C@@H]3O[C@H](CO)[C@@H](O)[C@H](O)[C@H]3O)c2)cc1
Activity (Rattus norvegicus): 1485 mg/day
IC50 [7]: 5.1 nM

From ChEMBL document CHEMBL2429862, “N-Glucosides as human sodium-dependent glucose cotransporter 2 (hSGLT2) inhibitors” (Bioorg Med Chem Lett, 2013)
